{"source": "ChEMBL document CHEMBL3046889", "about": "“Structure-activity relationships of phenylcyclohexene and biphenyl antitubulin compounds against plant and mammalian cells” (Bioorg Med Chem Lett, 2001)", "key": {"Nicotiana tabacum [1]": {"system": "Nicotiana tabacum", "assay": "Inhibition of Nicotiana tabacum (tobacco) root growth assessed as inhibition of root elongation", "assay_type": "functional, organism-based", "summary_of_the_method": "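In vitro tobacco root growth assay on germinating seeds; root elongation scored, EC50 derived.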"}, "HCT-116": {"system": "HCT-116", "assay": "Antitumor activity against Homo sapiens (human) HCT116 cells", "assay_type": "functional, cell-based", "summary_of_the_method": "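Cytotoxicity toward human HCT116 colon cancer cells measured by sulforhodamine B assay in 96-well format.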"}, "Tubulin (Bos taurus) [2]": {"system": "Tubulin (Bos taurus)", "assay": "Inhibition of Bos taurus (bovine) brain tubulin polymerization at 200 uM"}, "Nicotiana tabacum [3]": {"system": "Nicotiana tabacum", "assay": "Mitotic arrest in Nicotiana tabacum (tobacco) root suspension-cultured cells assessed as accumulation of cells in metaphase by cytological staining assay", "assay_type": "functional", "summary_of_the_method": "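Suspension-cultured tobacco cells were treated with the compound, and their chromosomes were cytologically stained. The read-out was mitotic index, meaning the fraction of cells in mitosis, with arrest scored as cells accumulating in metaphase.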"}, "Tubulin (Bos taurus) [4]": {"system": "Tubulin (Bos taurus)", "assay": "Displacement of [3H]colchicine from Bos taurus (bovine) brain tubulin by competition assay"}}, "note": "The source made the active and inactive calls. No cut-off for these calls is given here."}
{"compound": "COc1ccc(-c2ccc(OC)c(OC)c2OC)c(C#N)c1", "values": [{"measurement": "EC50", "setting": "Nicotiana tabacum [1]; Nicotiana tabacum", "result": "> 100", "unit": "µM"}, {"measurement": "EC50", "setting": "HCT-116; Homo sapiens, HCT-116", "result": 0.58, "unit": "µM"}]}
{"compound": "COc1ccc(-c2ccc(OC)c(OC)c2OC)c([N+](=O)[O-])c1", "values": [{"measurement": "EC50", "setting": "Nicotiana tabacum [1]; Nicotiana tabacum", "result": "> 100", "unit": "µM"}, {"measurement": "EC50", "setting": "HCT-116; Homo sapiens, HCT-116", "result": 2.65, "unit": "µM"}]}
{"compound": "COc1ccc(-c2ccccc2[N+](=O)[O-])c(OC)c1OC", "values": [{"measurement": "EC50", "setting": "Nicotiana tabacum [1]; Nicotiana tabacum", "result": 52, "unit": "µM"}, {"measurement": "EC50", "setting": "HCT-116; Homo sapiens, HCT-116", "result": 19.6, "unit": "µM"}]}
{"compound": "COc1ccc(-c2ccccc2C#N)c(OC)c1OC", "values": [{"measurement": "EC50", "setting": "Nicotiana tabacum [1]; Nicotiana tabacum", "result": "> 100", "unit": "µM"}, {"measurement": "EC50", "setting": "HCT-116; Homo sapiens, HCT-116", "result": 13.8, "unit": "µM"}]}
{"compound": "COc1ccc(-c2ccc(OC)c(OC)c2OC)c(C)c1", "values": [{"measurement": "EC50", "setting": "Nicotiana tabacum [1]; Nicotiana tabacum", "result": "> 100", "unit": "µM"}, {"measurement": "EC50", "setting": "HCT-116; Homo sapiens, HCT-116", "result": 0.78, "unit": "µM"}]}
{"compound": "O=[N+]([O-])[C@@H]1CC=CC[C@H]1c1ccccc1", "note": "(mixture of isomers)", "values": [{"measurement": "EC50", "setting": "Nicotiana tabacum [1]; Nicotiana tabacum", "result": "> 100", "unit": "µM"}, {"measurement": "EC50", "setting": "HCT-116; Homo sapiens, HCT-116", "result": 174, "unit": "µM"}]}
{"compound": "COc1ccc(C2CC=CCC2C#N)c(OC)c1OC", "note": "(mixture of isomers)", "values": [{"measurement": "EC50", "setting": "Nicotiana tabacum [1]; Nicotiana tabacum", "result": 2.29, "unit": "µM"}, {"measurement": "EC50", "setting": "HCT-116; Homo sapiens, HCT-116", "result": 113, "unit": "µM"}, {"measurement": "inhibition", "setting": "Tubulin (Bos taurus) [2]", "result": "Active"}]}
{"compound": "COc1ccc([C@@H]2CC=CC[C@H]2[N+](=O)[O-])c(OC)c1OC", "note": "(racemic) [listing 1 of 2 here]", "values": [{"measurement": "EC50", "setting": "Nicotiana tabacum [1]", "result": 0.27, "unit": "µM"}, {"measurement": "EC50", "setting": "HCT-116; hct-116", "result": 85, "unit": "µM"}]}
{"compound": "COc1cccc([C@@H]2CC=CC[C@H]2[N+](=O)[O-])c1", "note": "(racemic)", "values": [{"measurement": "EC50", "setting": "Nicotiana tabacum [1]; Nicotiana tabacum", "result": 3.78, "unit": "µM"}, {"measurement": "EC50", "setting": "HCT-116; Homo sapiens, HCT-116", "result": 143, "unit": "µM"}]}
{"compound": "COc1ccc([C@@H]2CC=CC[C@H]2[N+](=O)[O-])c(OC)c1OC", "note": "(racemic) [listing 2 of 2 here]", "values": [{"measurement": "Activity", "setting": "Nicotiana tabacum [3]", "result": "Active"}, {"measurement": "inhibition", "setting": "Tubulin (Bos taurus) [2]", "result": "Active"}, {"measurement": "inhibition", "setting": "Tubulin (Bos taurus) [4]", "result": "Active"}]}
{"compound": "COc1ccc([C@H]2CC=CC[C@H]2C#N)c(OC)c1OC", "note": "(single isomer, unassigned)", "values": [{"measurement": "EC50", "setting": "HCT-116; hct-116", "result": 142, "unit": "µM"}]}
{"compound": "COc1ccc([C@@H]2CC=CC[C@H]2[N+](=O)[O-])c(OC)c1OC", "note": "(single isomer, unassigned)", "values": [{"measurement": "EC50", "setting": "Nicotiana tabacum [1]", "result": 1.96, "unit": "µM"}, {"measurement": "EC50", "setting": "HCT-116; Homo sapiens, HCT-116", "result": 71, "unit": "µM"}]}
{"compound": "COc1ccc([C@H]2CC=CC[C@@H]2C#N)c(OC)c1OC", "note": "(single isomer, unassigned; enantiomer I)", "values": [{"measurement": "EC50", "setting": "Nicotiana tabacum [1]", "result": 0.667, "unit": "µM"}, {"measurement": "EC50", "setting": "HCT-116; hct-116", "result": 136, "unit": "µM"}]}
{"compound": "COc1ccc([C@@H]2CC=CC[C@H]2[N+](=O)[O-])c(OC)c1OC", "note": "(single isomer, unassigned; enantiomer I)", "values": [{"measurement": "EC50", "setting": "Nicotiana tabacum [1]", "result": 0.1, "unit": "µM"}, {"measurement": "EC50", "setting": "HCT-116; hct-116", "result": 79, "unit": "µM"}]}
{"compound": "COc1ccc([C@H]2CC=CC[C@@H]2C#N)c(OC)c1OC", "note": "(single isomer, unassigned; enantiomer II)", "values": [{"measurement": "EC50", "setting": "Nicotiana tabacum [1]", "result": 7.17, "unit": "µM"}, {"measurement": "EC50", "setting": "HCT-116; hct-116", "result": 47, "unit": "µM"}]}
{"compound": "COc1ccc([C@H]2CC=CC[C@H]2C#N)c(OC)c1OC", "note": "(single isomer, unassigned; enantiomer II)", "values": [{"measurement": "EC50", "setting": "Nicotiana tabacum [1]; Nicotiana tabacum", "result": "> 25", "unit": "µM"}, {"measurement": "EC50", "setting": "HCT-116; hct-116", "result": 45, "unit": "µM"}]}
{"compound": "COc1ccc(-c2ccc(OC)c(OC)c2OC)cc1", "note": "[2,3,4,4'-TETRAMETHOXYBIPHENYL]", "values": [{"measurement": "EC50", "setting": "Nicotiana tabacum [1]; Nicotiana tabacum", "result": "> 100", "unit": "µM"}, {"measurement": "EC50", "setting": "HCT-116; Homo sapiens, HCT-116", "result": 1.52, "unit": "µM"}]}
{"compound": "COc1cc2c(c(OC)c1OC)-c1ccc(OC)c(=O)cc1[C@@H](NC(C)=O)CC2", "note": "[COLCHICINE]", "values": [{"measurement": "EC50", "setting": "Nicotiana tabacum [1]; Nicotiana tabacum", "result": 356, "unit": "µM"}, {"measurement": "Activity", "setting": "Nicotiana tabacum [3]", "result": "Active"}, {"measurement": "EC50", "setting": "HCT-116; Homo sapiens, HCT-116", "result": 0.02, "unit": "µM"}]}
